ChEMBL document CHEMBL2390866, “Novel pyrimidoazepine analogs as serotonin 5-HT(2A) and 5-HT(2C) receptor ligands for the treatment of obesity” (Eur J Med Chem, 2013)
Activity calls are given as the source filed them. No cut-off for these calls is given here.

Assays:
[1] = target: T1, Alpha-1A adrenergic receptor (Homo sapiens, UniProt P35348); assay: Binding affinity to adrenergic alpha1A receptor (unknown origin)
T1 sequence (P35348 whole entry): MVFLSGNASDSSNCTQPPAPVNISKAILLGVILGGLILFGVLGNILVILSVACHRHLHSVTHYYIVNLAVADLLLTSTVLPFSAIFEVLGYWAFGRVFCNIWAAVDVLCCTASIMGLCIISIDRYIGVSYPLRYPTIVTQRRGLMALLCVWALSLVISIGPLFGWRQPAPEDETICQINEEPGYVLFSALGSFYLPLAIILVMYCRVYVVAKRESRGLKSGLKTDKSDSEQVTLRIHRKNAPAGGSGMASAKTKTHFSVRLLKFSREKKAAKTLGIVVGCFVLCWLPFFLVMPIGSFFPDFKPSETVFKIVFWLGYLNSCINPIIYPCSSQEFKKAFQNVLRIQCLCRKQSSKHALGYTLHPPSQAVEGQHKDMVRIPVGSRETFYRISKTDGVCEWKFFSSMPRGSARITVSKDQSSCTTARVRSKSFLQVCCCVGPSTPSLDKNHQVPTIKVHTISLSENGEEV

[2] = Plasma concentration in Sprague-Dawley rat at 10 mg/kg, po measured at 8 hrs; assay type: ADME, organism-based; design: dose 10 mg/kg, route oral
Procedure, shortened: (§1)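 Rats fasted 12 h, then dosed orally by gavage or by bolus tail-vein injection at 2 ml/kg. Compound given as a 5 mg/ml solution in N-methyl-2-pyrrolidone/Tween 80/water (1:2:7). Samples taken at various times (n = 5) and stored at −70 °C. Plasma deproteinized with acetonitrile containing carbamazepine internal standard, then quantified by LC-MS/MS.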

Mus musculus [3] = assay: Antiobesity activity in B6.V/J ob/ob mouse assessed as change in heart weight at 50 mg/kg, po bid measured after 14 days (reference value: 0.150 +/- 0.003 g); assay type: functional
[4] = AUClast in Sprague-Dawley rat at 10 mg/kg, iv; assay type: ADME, organism-based; design: time 0 - last, dose 10 mg/kg, route intravenous; details: plasma
Mus musculus [5] = assay: Antiobesity activity in B6.V/J ob/ob mouse assessed as change in thymus weight at 50 mg/kg, po bid measured after 14 days (reference value: 0.029 +/- 0.006 g); assay type: functional
[6] = Plasma concentration in Sprague-Dawley rat at 10 mg/kg, po measured at 2 hrs; assay type: ADME, organism-based; design: dose 10 mg/kg, route oral; procedure, shortened: as §1
Mus musculus [7] = assay: Antiobesity activity in B6.V/J ob/ob mouse assessed as inhibition of food intake at 50 mg/kg, ip measured up to 2 hrs relative to vehicle-treated control; assay type: functional; details: route intraperitoneal
Procedure, shortened: (§2)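 Male mice were acclimated 1 week at 23 ± 3 °C and 50 ± 20% humidity, then fasted 24 h. They were dosed once intraperitoneally with vehicle or compound: 50 mg/kg in C57BL/6, or 12.5, 25 or 50 mg/kg in B6.V-Lep^ob/J. Food intake was measured at 2, 6 and 12 h versus vehicle control.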

[8] = Plasma concentration in Sprague-Dawley rat at 10 mg/kg, iv measured at 8 hrs; assay type: ADME, organism-based; design: dose 10 mg/kg, route intravenous; procedure, shortened: as §1
Mus musculus [9] = assay: Antiobesity activity in B6.V/J ob/ob mouse assessed as inhibition of food intake at 25 mg/kg, ip measured up to 6 hrs relative to vehicle-treated control; assay type: functional; details: route intraperitoneal; procedure, shortened: as §2
Homo sapiens = organism: Homo sapiens; assay: Selectivity ratio of IC50 for human recombinant 5HT-2B receptor to IC50 for human recombinant 5HT-2A receptor
D(3) dopamine receptor = D(3) dopamine receptor (Homo sapiens, UniProt P35462); assay: Displacement of [3H]-methylspiperone from dopamine D3 receptor (unknown origin) after 30 mins
Sequence of D(3) dopamine receptor (P35462 whole entry): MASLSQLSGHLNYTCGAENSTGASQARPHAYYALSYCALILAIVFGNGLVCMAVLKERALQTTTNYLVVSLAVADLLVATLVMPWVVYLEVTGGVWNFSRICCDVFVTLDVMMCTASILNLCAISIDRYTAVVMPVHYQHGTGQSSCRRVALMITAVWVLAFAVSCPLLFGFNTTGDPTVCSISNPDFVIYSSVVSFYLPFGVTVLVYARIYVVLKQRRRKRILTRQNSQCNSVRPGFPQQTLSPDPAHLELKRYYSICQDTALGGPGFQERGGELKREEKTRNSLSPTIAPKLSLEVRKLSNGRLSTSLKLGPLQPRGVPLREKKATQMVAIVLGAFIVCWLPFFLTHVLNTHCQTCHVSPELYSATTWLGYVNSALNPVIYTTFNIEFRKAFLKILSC
Procedure, shortened: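 Receptor membranes incubated at 27 °C, 60 min for D2L and 30 min for D3, with [3H]methylspiperone (0.2 nM for D2L, 0.25 nM for D3) and test compound at a range of concentrations. Buffer was 50 mM Tris-HCl pH 7.4, 10 mM MgCl2, 1 mM EDTA, 120 mM NaCl. Nonspecific binding defined with haloperidol (D2) or GR103691 (D3). IC50 obtained by nonlinear regression.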

[10] = Drug uptake in Sprague-Dawley rat brain at 10 mg/kg, po measured at 2 hrs; assay type: ADME, organism-based; design: dose 10 mg/kg, route oral; details: read-out: Drug uptake; procedure, shortened: as §1
Mus musculus [11] = assay: Antiobesity activity in B6.V/J ob/ob mouse assessed as change in brain weight at 25 mg/kg, po bid measured after 14 days (reference value: 0.340 +/- 0.017 g); assay type: functional
[12] = target: T2, 5-hydroxytryptamine receptor 1A (Homo sapiens, UniProt P08908); assay: Displacement from [3H]8-OH-DPAT from human recombinant 5HT-1A receptor expressed in HEK293 cells after 120 mins; assay type: cell-based
T2 sequence (P08908 whole entry): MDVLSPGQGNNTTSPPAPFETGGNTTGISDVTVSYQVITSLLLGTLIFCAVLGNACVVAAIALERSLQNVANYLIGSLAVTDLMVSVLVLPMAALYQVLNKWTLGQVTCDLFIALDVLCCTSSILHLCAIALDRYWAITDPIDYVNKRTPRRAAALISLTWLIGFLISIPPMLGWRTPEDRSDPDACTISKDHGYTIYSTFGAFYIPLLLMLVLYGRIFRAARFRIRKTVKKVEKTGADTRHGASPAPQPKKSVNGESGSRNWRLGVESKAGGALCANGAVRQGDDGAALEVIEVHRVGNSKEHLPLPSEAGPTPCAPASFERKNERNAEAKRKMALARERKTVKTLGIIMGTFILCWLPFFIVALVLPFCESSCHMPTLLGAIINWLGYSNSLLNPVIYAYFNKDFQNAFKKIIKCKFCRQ
Procedure, shortened: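 Membranes from HEK293-EBNA cells stably expressing recombinant human 5-HT1A. Incubated with 2 nM [3H]8-OH-DPAT and test compound at a range of concentrations in 50 mM Tris-HCl pH 7.4 with 5 mM MgSO4.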

Mus musculus [13] = assay: Antiobesity activity in C57BL/6 mouse assessed as inhibition of food intake at 50 mg/kg, ip measured after 2 to 12 hrs relative to vehicle-treated control; assay type: functional; details: C57BL/6, ip, route intraperitoneal; procedure, shortened: as §2
Mus musculus [14] = assay: Antiobesity activity in B6.V/J ob/ob mouse assessed as change in gonadal adipose tissue weight at 50 mg/kg, po bid measured after 14 days (reference value: 3.599 +/- 0.155 g); assay type: functional
[15] = Terminal half life in Sprague-Dawley rat at 10 mg/kg, po; assay type: ADME, organism-based; design: dose 10 mg/kg, route oral; details: in vivo, read-out: beta t1/2; procedure, shortened: as §1
[16] = Displacement of [3H]-YM-09151-2 from cloned dopamine D4.2 receptor (unknown origin) expressed in Sf9 cells after 60 mins; design: species or system Homo sapiens
Procedure, shortened: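 Sf9 membranes with cloned D4.2 receptor incubated with 0.2 nM [3H]YM-09151-2 for 60 min at 27 °C in 50 mM Tris-HCl pH 7.4, 5 mM MgCl2, 5 mM EDTA, 5 mM KCl, 1.5 mM CaCl2. Clozapine defined nonspecific binding. Filtered on glass-fiber filters presoaked in 0.3% PEI.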

Mus musculus [17] = assay: Antiobesity activity in B6.V/J ob/ob mouse assessed as inhibition of body weight gain at 25 mg/kg, po bid measured after 14 days relative to vehicle-treated control; assay type: functional; details: 336 h
Mus musculus [18] = assay: Antiobesity activity in B6.V/J ob/ob mouse assessed as reduction of food intake at 25 mg/kg, po qd measured after 14 days; assay type: functional, organism-based; design: dose 25 mg/kg
Procedure, shortened: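 Male ob/ob mice (B6.V-Lep^ob/J) received oral doses once daily for 14 days, with vehicle control. Food intake and body weight gain were followed.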

With `Cl.Clc1cccc(Nc2nc(Cc3ccccc3)nc3c2CCNCC3)c1` the IC50 [1] was over 10000 nM, the concentration at 8 h [2] was 30 ng/mL and the Activity (Mus musculus [3]) was 0.17 g. The AUC(0-t) [4] was 1730 ng·h/mL, the Activity (Mus musculus [5]) was 0.04 g and the concentration at 2 h [6] was 50 ng/mL. The inhibition in vivo at 50 mg/kg (Mus musculus [7]) was 99.8%, the concentration at 8 h [8] was 60 ng/mL and the inhibition in vivo at 25 mg/kg (Mus musculus [9]) was 90.2%. It also gave a Ratio IC50 (Homo sapiens) of 4.2, an IC50 (D(3) dopamine receptor) of 807 nM and a concentration at 2 h [10] of 29.2 ng/mL. The Activity (Mus musculus [11]) was 0.369 g, the IC50 [12] was 1060 nM and the inhibition in vivo at 50 mg/kg (Mus musculus [13]) was 76.6%. For the same compound, the Activity (Mus musculus [14]) was 3.475 g, the half-life [15] was 12.7 h and the IC50 [16] was 900 nM. For the same compound, the inhibition in vivo at 25 mg/kg (Mus musculus [17]) was 32.7% and the Activity (Mus musculus [18]) was “inactive”.
